This is an account of results in ChEMBL document CHEMBL5108036, “A concise SAR-analysis of antimicrobial cationic amphipathic barbiturates for an improved activity-toxicity profile” (Eur J Med Chem, 2022).

Where only a bound is given, the exact number is not on record here.

In one data set the test system is Bacillus subtilis. The experiment in a line: Antibacterial activity against Bacillus subtilis 168 incubated for 48 hrs and measured by broth microdilution assay. The class given is functional. An outline of the steps: (§1)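 MICs in µg/mL were measured against the reference strains S. aureus ATCC 9144, B. subtilis 168, E. coli ATCC 25922 and P. aeruginosa ATCC 27853. Compounds were tested as di-TFA salts.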

The subject of another data set is Escherichia coli. Kind of data set: Antibacterial activity against Escherichia coli ATCC 25922 incubated for 48 hrs and measured by broth microdilution assay. The class given is functional. The gist of the method: as §1
In general terms: Broth dilution looks for growth in wells or tubes with falling amounts of substance.

Data set [1] in a line: Hemolytic activity in human RBC measured after 1 hr by microplate reader method. The class given is toxicity, cell-based, Erythrocyte. Conditions: human, human red blood cells (erythrocytes). The gist of the method:
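Human red blood cell lysis was used as the cytotoxicity read-out, expressed as EC50 in µg/mL. The highest concentration tested was 500 µM. Compounds were tested as di-TFA salts.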

Another data set deals with Staphylococcus aureus. The experiment in a line: Antibacterial activity against Staphylococcus aureus ATCC 9144 incubated for 48 hrs and measured by broth microdilution assay. The class given is functional. The gist of the method:
as §1

A further data set has as its system Pseudomonas aeruginosa. The experiment in a line: Antibacterial activity against Pseudomonas aeruginosa ATCC 27853 incubated for 48 hrs and measured by broth microdilution assay. The data set is classed as functional. The gist of the method:
as §1

Take `NCCCCN1C(=O)N(CCCCN)C(=O)C(Cc2ccc(Br)c3ccccc23)(Cc2ccc(Br)c3ccccc23)C1=O.O=C(O)C(F)(F)F.O=C(O)C(F)(F)F`: the MIC against Bacillus subtilis stood at 2 µg/mL; against Escherichia coli, 4 µg/mL; in the data set on Staphylococcus aureus, 2 µg/mL; with Pseudomonas aeruginosa it was 4 µg/mL. This molecule showed a concentration giving a half-maximal response (EC50) at 1 h in data set [1] of 27 µg/mL.
As to `N=C(N)NCCCCCN1C(=O)N(CCCCCNC(=N)N)C(=O)C(Cc2cc(Br)cc(Br)c2)(Cc2cc(Br)cc(Br)c2)C1=O.O=C(O)C(F)(F)F.O=C(O)C(F)(F)F`, the MIC came to 4 µg/mL in the data set with Bacillus subtilis, 4 µg/mL in the data set with Escherichia coli, 4 µg/mL with Staphylococcus aureus and 8 µg/mL with Pseudomonas aeruginosa. This molecule also showed an EC50 at 1 h in data set [1] of 29 µg/mL.
Take `NCCCCN1C(=O)N(CCCCN)C(=O)C(Cc2c(Br)cc(Br)cc2Br)(Cc2c(Br)cc(Br)cc2Br)C1=O.O=C(O)C(F)(F)F.O=C(O)C(F)(F)F`: the minimum inhibitory concentration (MIC) is 2 µg/mL in the data set with Bacillus subtilis, 4 µg/mL in the data set on Escherichia coli, 2 µg/mL in the data set on Staphylococcus aureus and 4 µg/mL with Pseudomonas aeruginosa. In addition, the EC50 at 1 h in data set [1] amounted to 30 µg/mL.
Turning to `CCCCCCC1(Cc2cc(Br)cc(Br)c2)C(=O)N(CCCCNC(=N)N)C(=O)N(CCCCNC(=N)N)C1=O.O=C(O)C(F)(F)F.O=C(O)C(F)(F)F` (configuration not stated), the MIC came to 4 µg/mL with Bacillus subtilis, 4 µg/mL in the data set with Escherichia coli, 2 µg/mL against Staphylococcus aureus and 8 µg/mL in the data set with Pseudomonas aeruginosa. In data set [1], the concentration for a half-maximal effect (EC50) at 1 h amounted to 58 µg/mL.
`N=C(N)NCCCCN1C(=O)N(CCCCNC(=N)N)C(=O)C(Cc2ccc3ccccc3n2)(Cc2ccc3ccccc3n2)C1=O.O=C(O)C(F)(F)F.O=C(O)C(F)(F)F`: the MIC is 16 µg/mL against Bacillus subtilis, 128 µg/mL in the data set with Escherichia coli, 8 µg/mL in the data set with Staphylococcus aureus and more than 256 µg/mL against Pseudomonas aeruginosa. Also, the EC50 at 1 h in data set [1] is more than 432 µg/mL.
On the same counts, the results for `N=C(N)NCCCN1C(=O)N(CCCNC(=N)N)C(=O)C(Cc2ccc(C(F)(F)F)cc2)(Cc2cc(Br)cc(Br)c2)C1=O.O=C(O)C(F)(F)F.O=C(O)C(F)(F)F` (configuration not stated) are 4 µg/mL, 16 µg/mL, 4 µg/mL, 64 µg/mL and more than 480 µg/mL.
On the same counts, the results for `NCCCCN1C(=O)N(CCCCN)C(=O)C(Cc2cc(Br)c(Br)cc2Br)(Cc2cc(Br)c(Br)cc2Br)C1=O.O=C(O)C(F)(F)F.O=C(O)C(F)(F)F` are 4 µg/mL, 8 µg/mL, 4 µg/mL, 8 µg/mL and 27 µg/mL.
On the same counts, the results for `N[C@H]1CC[C@@H](N2C(=O)N([C@H]3CC[C@@H](N)CC3)C(=O)C(Cc3cc(Br)cc(Br)c3)(Cc3cc(Br)cc(Br)c3)C2=O)CC1.O=C(O)C(F)(F)F.O=C(O)C(F)(F)F` are 4 µg/mL, 4 µg/mL, 4 µg/mL, 8 µg/mL and 15 µg/mL.
Consider `N[C@H]1C[C@H](N2C(=O)N([C@H]3C[C@H](N)C3)C(=O)C(Cc3cc(Br)cc(Br)c3)(Cc3cc(Br)cc(Br)c3)C2=O)C1.O=C(O)C(F)(F)F.O=C(O)C(F)(F)F`, for which the MIC was determined as 4 µg/mL in the data set with Bacillus subtilis, 4 µg/mL against Escherichia coli, 4 µg/mL in the data set on Staphylococcus aureus and 8 µg/mL against Pseudomonas aeruginosa. The molecule also returned an EC50 at 1 h in data set [1] of 93 µg/mL.
Consider `N=C(N)N[C@H]1C[C@H](N2C(=O)N([C@H]3C[C@H](NC(=N)N)C3)C(=O)C(Cc3cc(Br)cc(Br)c3)(Cc3cc(Br)cc(Br)c3)C2=O)C1.O=C(O)C(F)(F)F.O=C(O)C(F)(F)F`, for which the MIC against Bacillus subtilis turned out to be 4 µg/mL; against Escherichia coli, 4 µg/mL; against Staphylococcus aureus, 2 µg/mL; in the data set with Pseudomonas aeruginosa, 8 µg/mL. This molecule also displayed an EC50 at 1 h in data set [1] of 62 µg/mL.
As for `CCCCCCC1(Cc2cc(Br)cc(Br)c2)C(=O)N(CCCCN)C(=O)N(CCCCN)C1=O.O=C(O)C(F)(F)F.O=C(O)C(F)(F)F`, the MIC was 4 µg/mL in the data set with Bacillus subtilis, 16 µg/mL in the data set on Escherichia coli, 4 µg/mL against Staphylococcus aureus and 16 µg/mL with Pseudomonas aeruginosa. In data set [1], this molecule registered an EC50 at 1 h of 144 µg/mL.
As for `NCCCN1C(=O)N(CCCN)C(=O)C(Cc2ccc(C(F)(F)F)cc2)(Cc2ccc(C(F)(F)F)cc2)C1=O.O=C(O)C(F)(F)F.O=C(O)C(F)(F)F`, the MIC with Bacillus subtilis was determined as 16 µg/mL; in the data set on Escherichia coli it was 64 µg/mL; against Staphylococcus aureus it was 64 µg/mL; in the data set with Pseudomonas aeruginosa it was 128 µg/mL. The molecule also had an EC50 at 1 h in data set [1] of more than 393 µg/mL.
`N=C(N)NCCCCN1C(=O)N(CCCCNC(=N)N)C(=O)C(Cc2cc(Br)cc(Br)c2)(Cc2ccc(Br)c3ccccc23)C1=O.O=C(O)C(F)(F)F.O=C(O)C(F)(F)F` (configuration not stated): the MIC against Bacillus subtilis was found to be 4 µg/mL; in the data set on Escherichia coli, 4 µg/mL; in the data set on Staphylococcus aureus it was 1 µg/mL; in the data set with Pseudomonas aeruginosa, 8 µg/mL. Further, in data set [1], it took 58 µg/mL to reach a half-maximal effect (EC50 at 1 h).
`NCCCN1C(=O)N(CCCN)C(=O)C(Cc2ccc3cc(Br)ccc3n2)(Cc2ccc3cc(Br)ccc3n2)C1=O.O=C(O)C(F)(F)F.O=C(O)C(F)(F)F`: the MIC with Bacillus subtilis came to 8 µg/mL; against Escherichia coli it was 64 µg/mL; against Staphylococcus aureus, 32 µg/mL; against Pseudomonas aeruginosa, 256 µg/mL. This molecule came in with a concentration giving a half-maximal response (EC50) at 1 h in data set [1] of more than 455 µg/mL.
On the same counts, the results for `NCCCCN1C(=O)N(CCCCN)C(=O)C(Cc2cc(Br)cc(Br)c2)(Cc2cc(C(F)(F)F)cc(C(F)(F)F)c2)C1=O.O=C(O)C(F)(F)F.O=C(O)C(F)(F)F` are 2 µg/mL, 8 µg/mL, 8 µg/mL, 8 µg/mL and 93 µg/mL.
On the same counts, the results for `NCCN1C(=O)N(CCN)C(=O)C(Cc2cc(Br)cc(Br)c2)(Cc2cc(Br)cc(Br)c2)C1=O.O=C(O)C(F)(F)F.O=C(O)C(F)(F)F` are 4 µg/mL, 4 µg/mL, 4 µg/mL, 8 µg/mL and 39 µg/mL.
Regarding `CC(C)(C)c1ccc(CC2(Cc3cc(Br)cc(Br)c3)C(=O)N(CCCCNC(=N)N)C(=O)N(CCCCNC(=N)N)C2=O)cc1.O=C(O)C(F)(F)F.O=C(O)C(F)(F)F` (configuration not stated), the MIC was determined as 2 µg/mL against Bacillus subtilis, 2 µg/mL in the data set with Escherichia coli, 2 µg/mL in the data set with Staphylococcus aureus and 4 µg/mL against Pseudomonas aeruginosa. In data set [1], this molecule came in with an EC50 at 1 h of 39 µg/mL.
With `NCCCCN1C(=O)N(CCCCN)C(=O)C(Cc2ccc3ccccc3n2)(Cc2ccc3ccccc3n2)C1=O.O=C(O)C(F)(F)F.O=C(O)C(F)(F)F`, the MIC in the data set on Bacillus subtilis is 64 µg/mL; in the data set on Escherichia coli, more than 256 µg/mL; with Staphylococcus aureus, 256 µg/mL; with Pseudomonas aeruginosa, more than 256 µg/mL. Moreover, the EC50 at 1 h in data set [1] is more than 390 µg/mL.
As to `N=C(N)NCCCCCCN1C(=O)N(CCCCCCNC(=N)N)C(=O)C(Cc2cc(Br)cc(Br)c2)(Cc2cc(Br)cc(Br)c2)C1=O.O=C(O)C(F)(F)F.O=C(O)C(F)(F)F`, the MIC against Bacillus subtilis amounted to 4 µg/mL; against Escherichia coli it was 4 µg/mL; in the data set with Staphylococcus aureus, 4 µg/mL; in the data set with Pseudomonas aeruginosa it was 32 µg/mL. Further, the EC50 at 1 h in data set [1] is 57 µg/mL.
Take `NCCCCN1C(=O)N(CCCCN)C(=O)C(Cc2cc(Br)cc(Br)c2)(Cc2ccc3ccccc3n2)C1=O.O=C(O)C(F)(F)F.O=C(O)C(F)(F)F`: the MIC in the data set with Bacillus subtilis worked out at 8 µg/mL; in the data set on Escherichia coli it was 128 µg/mL; against Staphylococcus aureus, 32 µg/mL; in the data set on Pseudomonas aeruginosa, 256 µg/mL. The EC50 at 1 h in data set [1] is more than 444 µg/mL.
As for `O=C(O)c1cn(C2CC2)c2cc(N3CCNCC3)c(F)cc2c1=O` [CIPROFLOXACIN], the MIC against Bacillus subtilis and in the data set on Escherichia coli was less than 0.03 µg/mL in each case.

Broadly, the MIC is the smallest concentration in the dilution series that meets the test's criterion for growth inhibition. High values mean a less susceptible organism, low ones a more susceptible organism. In general, EC50 refers to the concentration giving half of the maximal effect.
